Source: ChEMBL document CHEMBL1126143, “Synthesis and antitumor activity of tropolone derivatives. 7. Bistropolones containing connecting methylene chains” (J Med Chem, 1992)
The source made the active and inactive calls. The rule behind the calls is not given here.

Experiments:
P388 [1] = experiment: Compound was tested in vivo for the antitumor activity against P388 in mice after intraperitoneal administration of 6.3 mg/kg dose; T/C= treated/control; type: functional, Mus musculus
P388 [2] = experiment: Compound was tested in vivo for the antitumor activity against P388 in mice after intraperitoneal administration of 12.5 mg/kg dose; T/C= treated/control; type: functional, Mus musculus
P388 [3] = experiment: Compound was tested in vivo for the antitumor activity against P388 leukemia cells in mice after intraperitoneal administration of 25 mg/kg dose; T/C= treated/control; type: functional, Mus musculus
[4] = Inhibit growth of KB cells by 50%; type: functional, cell-based; conditions: Homo sapiens
FM3A [5] = experiment: Ability to induce dNTP pool imbalance at 7.9 uM dose was tested; significant imbalance in the intracellular dNTP pool in FM3A cells; conditions: Mus musculus
FM3A [6] = experiment: Inhibit growth of FM3A cells by 50%; type: functional, cell-based; conditions: Mus musculus
In short: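 FM3A cells were grown in ES medium with 2% heat-inactivated FBS at 37 °C under 5% CO2, seeded at about 5 × 10^4 cells/mL, and exposed to a range of drug concentrations. Cells were counted electronically after 48 h. IC50 is the concentration that reduces growth rate by 50% of control.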

FM3A [7] = experiment: Ability to induce dNTP pool imbalance at 15.0 uM dose was tested; significant imbalance in the intracellular dNTP pool in FM3A cells; conditions: Mus musculus
P388 [8] = experiment: Compound was tested in vivo for the antitumor activity against P388 in mice after intraperitoneal administration of 25 mg/kg dose; T/C= treated/control; type: functional, Mus musculus
P388 [9] = experiment: Compound was tested in vivo for the antitumor activity against P388 leukemia cells in mice after intraperitoneal administration of 100 mg/kg dose; T/C= treated/control; type: functional, Mus musculus
P388 [10] = experiment: Compound was tested in vivo for the antitumor activity against P388 in mice after intraperitoneal administration of 50 mg/kg dose; T/C= treated/control; type: functional, Mus musculus
P388 [11] = experiment: Tested in vivo for the antitumor activity against P388 in mice after intraperitoneal administration of 200 mg/kg dose; T/C= treated/control; type: functional, Mus musculus
FM3A [12] = experiment: Ability to induce dNTP pool imbalance at 7.3 uM dose was tested; significant imbalance in the intracellular dNTP pool in FM3A cells; conditions: Mus musculus
P388 [13] = experiment: Tested in vivo for the antitumor activity against P388 in mice after intraperitoneal administration of 100 mg/kg dose; T/C= treated/control; type: functional, Mus musculus
P388 [14] = experiment: Tested in vivo for the antitumor activity against P388 leukemia cells in mice after intraperitoneal administration of 400 mg/kg dose; T/C= treated/control; type: functional, Mus musculus
FM3A [15] = experiment: Ability to induce dNTP pool imbalance at 16.4 uM dose was tested; significant imbalance in the intracellular dNTP pool in FM3A cells; conditions: Mus musculus
FM3A [16] = experiment: Ability to induce dNTP pool imbalance at 41 uM dose was tested; significant imbalance in the intracellular dNTP pool in FM3A cells; type: functional, cell-based; conditions: Mus musculus
P388 [17] = conditions: Mus musculus
P388 [18] = experiment: Compound was tested in vivo for the antitumor activity against P388 in mice after intraperitoneal administration of 400 mg/kg dose; T/C= treated/control; type: functional, Mus musculus
FM3A [19] = experiment: Compound''s ability to induce dNTP pool imbalance at 6.1 uM dose was tested; significant imbalance in the intracellular dNTP pool in FM3A cells; type: functional, cell-based; conditions: Mus musculus
P388 [20] = experiment: Compound was tested in vivo for the antitumor activity against P388 leukemia cells in mice after intraperitoneal administration of 12.5 mg/kg dose; T/C= treated/control
P388 [21] = experiment: Compound was tested in vivo for the antitumor activity against P388 in mice after intraperitoneal administration of 3.1 mg/kg dose; T/C= treated/control; type: functional, Mus musculus
P388 [22] = experiment: Compound was tested in vivo for the antitumor activity against P388 in mice after intraperitoneal administration of 0.6 mg/kg dose; T/C= treated/control; type: functional, Mus musculus
P388 [23] = experiment: Compound was tested in vivo for the antitumor activity against P388 in mice after intraperitoneal administration of 2.5 mg/kg dose; T/C= treated/control; type: functional, Mus musculus
P388 [24] = experiment: Compound was tested in vivo for the antitumor activity against P388 leukemia cells in mice after intraperitoneal administration of 5 mg/kg dose; T/C= treated/control; type: functional, Mus musculus
FM3A [25] = experiment: Ability to induce dNTP pool imbalance at 9.0 uM dose was tested; significant imbalance in the intracellular dNTP pool in FM3A cells; conditions: Mus musculus
P388 [26] = experiment: Compound was tested in vivo for the antitumor activity against P388 in mice after intraperitoneal administration of 20 mg/kg dose; T/C= treated/control; type: functional, Mus musculus
P388 [27] = experiment: Compound was tested in vivo for the antitumor activity against P388 leukemia cells in mice after intraperitoneal administration of 40 mg/kg dose; T/C= treated/control; type: functional, Mus musculus
P388 [28] = experiment: Compound was tested in vivo for the antitumor activity against P388 in mice after intraperitoneal administration of 10 mg/kg dose; T/C= treated/control; type: functional, Mus musculus
FM3A [29] = experiment: Ability to induce dNTP pool imbalance at 3.5 uM dose was tested; significant imbalance in the intracellular dNTP pool in FM3A cells; conditions: Mus musculus

Structure (SMILES) | IC50 [4] | IC50 (FM3A [6]) | T/C (P388 [11]) | T/C (P388 [13]) | T/C (P388 [14]) | Imbalance (FM3A [16]) | further results
CC(C)c1ccc(Cc2ccc(C(C)C)cc(=O)c2O)c(O)c(=O)c1 | < 0.9 µM | 1 µM | – | – | – | – | T/C (P388 [1]): 137%; T/C (P388 [2]): 152%; T/C (P388 [3]): 123%; Imbalance (FM3A [5]): significant imbalance in the intracellular dNTP pool in FM3A cells
CC(C)c1ccc(CCc2ccc(C(C)C)cc(=O)c2O)c(O)c(=O)c1 | 8 µM | 1.2 µM | – | – | – | – | T/C (P388 [1]): 121%; Imbalance (FM3A [7]): significant imbalance in the intracellular dNTP pool in FM3A cells; T/C (P388 [8]): 150%; T/C (P388 [9]): 165%
CC(C)c1ccc(CCCCCCc2ccc(C(C)C)cc(=O)c2O)c(O)c(=O)c1 | 1.5 µM | 0.9 µM | 80% | 128% | 70% | – | T/C (P388 [10]): 137%; T/C (P388 [8]): 110%; Imbalance (FM3A [12]): significant imbalance in the intracellular dNTP pool in FM3A cells
CC(C)c1ccc(SCCSc2ccc(C(C)C)cc(=O)c2O)c(O)c(=O)c1 | 1.6 µM | 4.8 µM | 171% | 151% | 80% | – | Imbalance (FM3A [15]): significant imbalance in the intracellular dNTP pool in FM3A cells
Oc1cccc2cccnc12 [OXYQUINOLINE] | < 2.1 µM | 2.1 µM | – | 92% | – | significant imbalance in the intracellular dNTP pool in FM3A cells | –
CC(C)C1=CC(=O)C(=O)/C(=C2/C=CC(C(C)C)=CC(O)=C2O)C=C1 | 9.5 µM | 3.7 µM | – | – | – | significant imbalance in the intracellular dNTP pool in FM3A cells | T/C (P388 [10]): 171%; T/C (P388 [8]): 152%; T/C (P388 [9]): 143%
CC(C)c1ccc(SCCCSc2ccc(C(C)C)cc(=O)c2O)c(O)c(=O)c1 | 1.6 µM | – | 131% | 93% | 169% | – | –
COc1ccc(C(c2ccc(C(C)C)cc(OC)c2=O)c2ccc(C(C)C)cc(OC)c2=O)cc1 | 114 µM | 14.1 µM | – | – | – | – | T/C (P388 [17]): inactive
CC(C)c1ccc(CCCCCCCCCCCCc2ccc(C(C)C)cc(=O)c2O)c(O)c(=O)c1 | 27.3 µM | 1.3 µM | 107% | 106% | – | significant imbalance in the intracellular dNTP pool in FM3A cells | T/C (P388 [18]): 105%
CCOC(c1ccc(OC)cc1)c1ccc(C(C)C)cc(=O)c1O (stereo not given) | 1.6 µM | 1.1 µM | 140% | – | 140% | – | Imbalance (FM3A [19]): significant imbalance in the intracellular dNTP pool in FM3A cells
CC(C)c1ccc(CCCCCCCCc2ccc(C(C)C)cc(=O)c2O)c(O)c(=O)c1 | 4.3 µM | 0.9 µM | 110% | 107% | 110% | significant imbalance in the intracellular dNTP pool in FM3A cells | –
CC(C)c1cccc(=O)c(O)c1 [HINOKITIOL] | 3.5 µM | 1.1 µM | – | – | – | significant imbalance in the intracellular dNTP pool in FM3A cells | T/C (P388 [14]; Mus musculus): inactive
COc1ccc(C(c2oc(CO)cc(=O)c2O)c2oc(CO)cc(=O)c2O)cc1 | > 249 µM | > 249 µM | – | – | – | – | T/C (P388 [17]): inactive
COc1ccc(C(c2ccc3cccnc3c2O)c2ccc3cccnc3c2O)cc1 | < 0.7 µM | 0.01 µM | – | – | – | significant imbalance in the intracellular dNTP pool in FM3A cells | T/C (P388 [1]): 128%; T/C (P388 [20]): 164%; T/C (P388 [21]): 111%
COc1ccc(C(c2ccc(C(C)C)cc(=O)c2O)c2ccc(C(C)C)cc(=O)c2O)cc1 | 1.1 µM | 0.4 µM | – | – | – | – | T/C (P388 [22]): 127%; T/C (P388 [23]): 134%; T/C (P388 [24]): 173%; Imbalance (FM3A [25]): significant imbalance in the intracellular dNTP pool in FM3A cells
CC(C)c1ccc(COCc2ccc(C(C)C)cc(=O)c2O)c(O)c(=O)c1 | 6.2 µM | 0.08 µM | – | – | – | – | T/C (P388 [26]): 186%; T/C (P388 [27]): 156%; T/C (P388 [28]): 164%; Imbalance (FM3A [29]): significant imbalance in the intracellular dNTP pool in FM3A cells
